Most compounds without a hit are left out; they make up all but 1.2% or so of the library.
p-CIP stab down: lowers stability of the mouse p/CIP coactivator protein | 0.01% of 290,000 active | Q05BA5 | decrease of EGFP signal, % at 10 µM | F442A p/CIP-EGFP cells, EGFP fluorescence, 16 h | AID 1984;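 active means EGFP signal decrease of at least 30% at 10 µM or well 3 SD below plate mean, unless failing retest; inactive means the rest, including hits failing retest or dose response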
procasp7 counter: counter-screen: procaspase-7 (human) activation; AID 463210; activation, % at 8.5 µM; P55210; recombinant procaspase-7, Ac-DEVD-pNA absorbance 405 nm; D23A/D198A/D206A triple mutant, cannot self-cleave; scale: DMSO 0, 5 µM enzyme 100; 0.093% of 330,000 active;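 active means percent activation above the screen-wide mean plus 3 SD, cut at about 25% in these data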
Target sequence (P55210 whole entry D23A/D198A/D206A): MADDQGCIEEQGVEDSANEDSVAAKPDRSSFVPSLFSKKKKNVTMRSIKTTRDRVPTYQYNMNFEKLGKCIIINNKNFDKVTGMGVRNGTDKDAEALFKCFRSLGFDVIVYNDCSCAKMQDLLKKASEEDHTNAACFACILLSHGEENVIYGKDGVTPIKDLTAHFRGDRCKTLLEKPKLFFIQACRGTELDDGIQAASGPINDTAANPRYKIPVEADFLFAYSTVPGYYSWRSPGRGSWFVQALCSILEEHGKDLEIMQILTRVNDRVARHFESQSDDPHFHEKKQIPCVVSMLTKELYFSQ
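buffer or medium = Zinc-free HEPES/NaCl buffer, pH 7.4 | material = Procaspase-7 triple mutant (PC-7 D3A) | input = 2 µM procaspase-7 mutant as dispensed | signal = Epi-absorbance of released pNA at 405 nm, two timepoints | timing = 1 h preincubation, 2 h reaction | replicates = singlicate compound testing | evaluation = % activation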
proCasp3 act: procaspase-3 (human) activation; P42574; recombinant procaspase-3 D3A, Ac-DEVD-pNA absorbance 405 nm; activation, % at 8.5 µM; 0.11% of 330,000 active; AID 463141;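 active means activation above the mean of all tested compounds plus 3 SD, cut at about 21% in these data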
Target sequence (P42574 whole entry D9A/D28A/D175A): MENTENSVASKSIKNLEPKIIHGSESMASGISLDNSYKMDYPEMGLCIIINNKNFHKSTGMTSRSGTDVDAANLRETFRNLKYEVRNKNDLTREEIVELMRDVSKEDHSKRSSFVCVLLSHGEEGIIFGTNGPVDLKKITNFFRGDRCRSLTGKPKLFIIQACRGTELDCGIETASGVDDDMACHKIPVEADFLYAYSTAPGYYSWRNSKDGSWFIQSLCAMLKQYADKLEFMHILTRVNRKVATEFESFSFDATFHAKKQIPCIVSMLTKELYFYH
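Assay system: Autoprocessing-dead procaspase-3 D3A mutant enzyme; also added: Ac-DEVD-pNA; doses: one concentration, 8.5 µM nominal, 0.8% DMSO; times: 1 h compound preincubation, 2 h substrate hydrolysis at 25 °C; technique: 405 nm absorbance of p-nitroaniline, reads at 0 and 120 min; measure: % activation between DMSO and enzyme-spiked controls; repeats: single replicate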
Rce1 inh: inhibitors of yeast Ras-converting enzyme; yeast membranes, quenched prenylated peptide cleavage fluorescence; 0.27% of 290,000 active; AID 2563; calls only; Q03530;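 active means fall in fluorescence gain of 50% or more versus controls, with final raw signal at or below 3038400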
GAA850 FXN act: frataxin GAA850 promoter activation | HEK293 lucGAA850 FXN promoter luciferase reporter, 24 h; percent of 10 µM SAHA response | activation, % at 6 µM | 0.56% of 360,000 active | AID 540364;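 active means activation above the average of all compounds screened plus 3 SD, cutoff fixed separately per campaign, cut at about 7.5% in these data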
Hep lipid drop: modulators of hepatic lipid droplet formation; inhibition, % at 6.5 µM; AID 1656; AML12 mouse hepatocytes, oleate lipid droplets, BODIPY imaging; 0.4% of 240,000 active;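 active means lipid droplet intensity inhibited by at least 50%, with more than 500 cells counted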
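Material: mouse AML12 hepatocyte cell line, fixed after treatment; Timing: compound with oleate, overnight; Technique: high-content imaging of BODIPY-stained droplets and DAPI nuclei; Probe or stimulus: oleate, 100 µM final; Dosing: compound at 6.5 µM only.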
Hep lipid conf: confirmation of inhibitors of hepatic lipid droplet formation; shares compounds with Hep lipid drop; AML12 mouse hepatocytes, BODIPY lipid droplet imaging; droplets induced with 100 µM oleic acid; inhibition, % at 5.2 µM; 65% of 870 active; AID 463183;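 active means inhibition of lipid droplet metric at least 50%, with more than 300 cells in each of four replicates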
AML12 cytotox: counter-screen for cytotoxicity in AML12 mouse hepatocytes; shares compounds with Hep lipid drop; 3% of 870 active; z-score at 5 µM; DAPI nuclear morphology cytotoxicity imaging; active compounds read high; cells fed 100 µM oleate overnight; in the data active means z-score above about 6.3;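 further: compound exposure lasted overnight at 37 °C before fixation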
AML12 tox conf: AML12 hepatocyte cytotoxicity, confirmed; shares compounds with Hep lipid drop; AML12 mouse hepatocyte viability, ATP luminescence; cells loaded with 100 µM oleic acid; cytotoxicity, % at 50 µM; 530 tested, under 10 active; AID 463219;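 active means cytotoxicity above 50% in each of four replicates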;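 further: compound exposure lasted overnight at 37 °C before the ATP read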
Hits are given with their value.

Results for CCOc1ccc(CCNC(=O)/C=C/c2ccco2)cc1OCC ?
p-CIP stab down: inactive; Rce1 inh: inactive; GAA850 FXN act: inactive; Hep lipid drop: 81.2; Hep lipid conf: 104.9; AML12 cytotox: inactive; AML12 tox conf: inactive

How did N#CC(c1ccc(O)cc1)N1CCN(C(C#N)c2ccc(O)cc2)CC1 (centres undefined) do in these assays?
GAA850 FXN act: inactive

Results for N#C/C(=C\c1ccc(-c2ccccc2[N+](=O)[O-])o1)C(=O)Nc1nc(-c2cccs2)cs1 ?
p-CIP stab down: inactive; procasp7 counter: inactive; proCasp3 act: inactive; Rce1 inh: inactive; GAA850 FXN act: inactive; Hep lipid drop: 72.1; Hep lipid conf: 101.2; AML12 cytotox: inactive; AML12 tox conf: inactive

What do the screens show for `CC(C)CN(C(=O)Cn1c(C(F)(F)F)nc2ccccc21)c1c(N)n(Cc2ccccc2)c(=O)[nH]c1=O`?
GAA850 FXN act: inactive

What do the screens show for `Cc1ccc(S(=O)(=O)N2CC(O)C2)cc1`?
procasp7 counter: inactive; proCasp3 act: inactive; Rce1 inh: inactive; GAA850 FXN act: inactive

Results for CCCCOc1ccccc1C(=O)N(Cc1ccco1)C1CCS(=O)(=O)C1 (centres undefined) ?
p-CIP stab down: inactive; procasp7 counter: inactive; proCasp3 act: inactive; Rce1 inh: inactive; GAA850 FXN act: inactive; Hep lipid drop: 50.9; Hep lipid conf: inactive; AML12 cytotox: inactive; AML12 tox conf: inactive

What do the screens show for `O=c1[nH]c(SCCc2ccccc2)nc2c1CCC2`?
GAA850 FXN act: inactive

How did O=C(Cc1cccc2ccccc12)Nc1ccc(-c2cc3ccccc3oc2=O)cc1 do in these assays?
p-CIP stab down: inactive; procasp7 counter: inactive; proCasp3 act: inactive; Rce1 inh: inactive; GAA850 FXN act: inactive; Hep lipid drop: 72; Hep lipid conf: 100; AML12 cytotox: inactive; AML12 tox conf: inactive

How did Cc1cc(Cl)c2oc(C(=O)N3CCOCC3)c(C)c2c1 do in these assays?
GAA850 FXN act: inactive

Results for NC(=O)CC1C(=O)N(c2ccccc2)C(=S)N1NC(=O)c1ccc(Br)cc1 (centres undefined) ?
p-CIP stab down: inactive; procasp7 counter: inactive; proCasp3 act: inactive; Rce1 inh: inactive; GAA850 FXN act: inactive

What do the screens show for `COc1ccc(CN(C)C(=O)c2cccc(C(=O)N(C)Cc3ccc(OC)cc3)c2)cc1`?
p-CIP stab down: inactive; procasp7 counter: inactive; proCasp3 act: inactive; Rce1 inh: inactive; GAA850 FXN act: inactive; Hep lipid drop: inactive

How did CCc1ccc(Nc2n[n+](-c3ccccc3)c(-c3c(Cl)cccc3Cl)s2)cc1 do in these assays?
p-CIP stab down: inactive; procasp7 counter: inactive; proCasp3 act: inactive; Rce1 inh: inactive; GAA850 FXN act: inactive; Hep lipid drop: inactive

How did Cc1noc(C)c1C(=O)Nc1ccc(F)cc1F do in these assays?
p-CIP stab down: inactive; procasp7 counter: inactive; proCasp3 act: inactive; Rce1 inh: inactive; GAA850 FXN act: inactive; Hep lipid drop: 55; Hep lipid conf: inactive; AML12 cytotox: inactive

What do the screens show for `CN(C)C(=O)C[n+]1ccc(C(N)=O)cc1`?
p-CIP stab down: inactive; procasp7 counter: inactive; proCasp3 act: inactive; Rce1 inh: inactive; GAA850 FXN act: inactive; Hep lipid drop: inactive

How did CSc1ccccc1C(=O)NC1CCCc2ccccc21 (centres undefined) do in these assays?
p-CIP stab down: inactive; procasp7 counter: inactive; proCasp3 act: inactive; Rce1 inh: inactive; GAA850 FXN act: inactive; Hep lipid drop: inactive

How did COc1cc([N+](=O)[O-])ccc1NC(=O)CCS(=O)(=O)c1ccc2c(c1)n(C)c(=O)c(=O)n2C do in these assays?
p-CIP stab down: inactive; procasp7 counter: inactive; proCasp3 act: inactive; Rce1 inh: inactive; GAA850 FXN act: inactive; Hep lipid drop: inactive

How did COc1c([N+](=O)[O-])cc(C(=O)NNC(=O)c2ccc(C)cc2)cc1[N+](=O)[O-] do in these assays?
p-CIP stab down: inactive; procasp7 counter: inactive; proCasp3 act: inactive; Rce1 inh: inactive; GAA850 FXN act: inactive; Hep lipid drop: 56; Hep lipid conf: inactive; AML12 cytotox: inactive

What do the screens show for `CCOc1ccc(CCNC(=O)Nc2ccccc2C)cc1OCC`?
p-CIP stab down: inactive; procasp7 counter: inactive; proCasp3 act: inactive; Rce1 inh: inactive; GAA850 FXN act: inactive; Hep lipid drop: 103.7; Hep lipid conf: 101.5; AML12 cytotox: inactive; AML12 tox conf: inactive

How did O=C(CSC1=NC2(CCCCCC2)N=C1c1ccccc1)Nc1ccc2c(c1)OCCO2 do in these assays?
p-CIP stab down: inactive; procasp7 counter: inactive; proCasp3 act: inactive; Rce1 inh: inactive; GAA850 FXN act: inactive; Hep lipid drop: 59; Hep lipid conf: 69; AML12 cytotox: inactive; AML12 tox conf: inactive

Results for COc1cc(SC)ccc1C(=O)OC(C)C(=O)Nc1ccc(NC(C)=O)cc1 (centres undefined) ?
p-CIP stab down: inactive; procasp7 counter: inactive; proCasp3 act: inactive; Rce1 inh: inactive; GAA850 FXN act: inactive; Hep lipid drop: 59; Hep lipid conf: 87; AML12 cytotox: inactive; AML12 tox conf: inactive

What do the screens show for `Cc1cc(=O)oc2cc(OCC(=O)NC3CCN(Cc4ccccc4)CC3)c(Cl)cc12`?
p-CIP stab down: inactive; procasp7 counter: inactive; proCasp3 act: inactive; Rce1 inh: inactive; GAA850 FXN act: inactive; Hep lipid drop: 63; Hep lipid conf: inactive; AML12 cytotox: inactive

What do the screens show for `COc1cccc(/C=C/C(=O)NCCc2ccc(OC)c(OC)c2)c1`?
p-CIP stab down: inactive; procasp7 counter: inactive; proCasp3 act: inactive; Rce1 inh: inactive; GAA850 FXN act: inactive; Hep lipid drop: 54.0; Hep lipid conf: inactive; AML12 cytotox: inactive

What do the screens show for `COc1ccc(-c2cc(C(=O)NCC3CCCO3)on2)cc1OC` (centres undefined)?
p-CIP stab down: inactive; procasp7 counter: inactive; proCasp3 act: inactive; Rce1 inh: inactive; GAA850 FXN act: inactive; Hep lipid drop: inactive

How did O=C(Nc1ccccc1Cl)NC1(C(=O)N2CCCCC2)CCCCC1 do in these assays?
p-CIP stab down: inactive; procasp7 counter: inactive; proCasp3 act: inactive; Rce1 inh: inactive; GAA850 FXN act: inactive; Hep lipid drop: inactive

How did COCc1ccc(C(=O)NC2CCCc3c2cnn3-c2ccc(C)c(C)c2)o1 (centres undefined) do in these assays?
p-CIP stab down: inactive; procasp7 counter: inactive; proCasp3 act: inactive; Rce1 inh: inactive; GAA850 FXN act: inactive; Hep lipid drop: 61.3; Hep lipid conf: 99.8; AML12 cytotox: inactive; AML12 tox conf: inactive
